Assay outcomes from PubChem BioAssay.
Compounds with a hit are over-represented: about 1.3% of the library has one in this group of screens.
Lipid droplet – inhibitors of hepatocyte lipid droplet formation, primary screen, imaging, high-throughput imaging, BODIPY stain; AML12 mouse hepatocytes, oleate lipid droplets; inhibition, % at 6.5 µM; hit rate 0.4% among 240,000;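 active = lipid droplet intensity inhibited by at least 50%, with more than 500 cells counted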
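Assay system: AML12 hepatocytes (mouse); Probe or stimulus: oleic acid at 100 µM to induce lipid droplet formation; Dosing: compound at 6.5 µM only; Schedule: compound with oleate, overnight; Detection: fluorescence imaging, 20x objective, two fields per well; Measure: % inhibition of lipid droplet signal.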
STK33 kinase inh – inhibitors of purified STK33 kinase, primary screen, biochemical, ADP-Glo luminescence, homogeneous, cell-free | Serine/threonine-protein kinase 33 (Homo sapiens), Q9BYT3 | MBP phosphorylation | inhibition, % at 10 µM | hit rate 0.073% among 320,000 | AID 2661, 2010;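 active = inhibition at or above 25%, using the most active replicate where run in duplicate; inactive = inhibition below 25%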
Target sequence (Q9BYT3 whole entry, looked up): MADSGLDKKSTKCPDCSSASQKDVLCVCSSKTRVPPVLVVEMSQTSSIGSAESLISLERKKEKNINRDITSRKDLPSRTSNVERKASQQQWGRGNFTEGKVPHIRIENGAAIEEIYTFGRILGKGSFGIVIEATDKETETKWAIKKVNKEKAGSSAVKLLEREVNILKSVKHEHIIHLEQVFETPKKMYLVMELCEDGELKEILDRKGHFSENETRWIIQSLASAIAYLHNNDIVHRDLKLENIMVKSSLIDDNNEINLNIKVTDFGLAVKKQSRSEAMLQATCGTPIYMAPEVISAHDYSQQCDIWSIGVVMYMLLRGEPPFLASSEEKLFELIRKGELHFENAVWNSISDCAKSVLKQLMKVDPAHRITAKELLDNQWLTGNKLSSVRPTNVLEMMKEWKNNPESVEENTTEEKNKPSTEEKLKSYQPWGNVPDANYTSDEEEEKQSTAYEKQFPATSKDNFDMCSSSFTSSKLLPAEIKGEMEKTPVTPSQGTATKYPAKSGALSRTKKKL
TAG inh – inhibitors of triacylglycerol accumulation, primary screen, cell-based, uHTS, fluorescence, H9c2 | H9c2 cells, Nile Red lipid (TAG) fluorescence; cells loaded with 200 µM oleic acid | AID 651582, 2012 | inhibition, % at 12.5 µM | hit rate 0.66% among 230,000;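 active = pattern-corrected inhibition of lipid staining of at least 50% with the nuclear-stain viability signal not falling by more than 50%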;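 also: 0% = DMSO wells and 100% = triacsin C control wells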
LANA-H2B inh – blockers of LANA interaction with H2A/H2B – biochemical, FP readout, HTS, primary screen | Protein LANA1 (Human herpesvirus 8 type P (isolate GK18)), Q9QR71 | cell-free LANA-H2A/H2B peptide, fluorescence polarization | inhibition, % (concentration not given with the values) | hit rate 0.6% among 320,000; in the data active = inhibition mostly above about 10%, no sharp cut-off; inactive = mostly below about 6.7%
GSK3beta inhib – human GSK3beta kinase inhibitors, primary screen, biochemical, cell-free homogeneous, HTS | Glycogen synthase kinase-3 beta (Homo sapiens), P49841 | hit rate 0.038% among 300,000 | GST-GSK3beta kinase, ADP-Glo luminescence, 60 min; hits give low values | activity score (negative = inhibition), % at 10 µM;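 active = more than half of replicate wells score below -50%, meaning over 50% inhibition versus plate controls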;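 also: 0% = median DMSO wells and -100% = median GW8510 positive control wells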
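test system = GST-tagged human GSK3beta kinase, cell-free | reagent = 25 µM ATP with peptide substrate | dosing = one dose of 10 µM per compound | schedule = 60 min reaction, RT | detection = luminescent ADP-Glo measurement of ADP formed | control set = DMSO neutral wells and GW8510 at 20 µM as positive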
GSK3 alpha inh – blockers of GSK3A enzyme activity – biochemical, luminescence, cell-free homogeneous, HTS, primary screen | GSK-3 alpha kinase, ADP-Glo luminescence, 60 min | AID 2650, 2010 | inhibition, % at 10 µM | hit rate 0.1% among 320,000 | Glycogen synthase kinase-3 alpha (Homo sapiens), P49840;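 active = more than half of replicates show inhibition above 20%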;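 also: GST-tagged GSK-3 alpha with peptide substrate and 25 µM ATP; 0% = DMSO neutral wells and 100% = GW8510 positive control wells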
* hit, by the source's call; · = no result given; + = active, no number.

SMILES | Lipid droplet | STK33 kinase inh | TAG inh | LANA-H2B inh | GSK3beta inhib | GSK3 alpha inh
CN1CCN(c2cc(N3CCN(C(=O)c4ccco4)CC3)c3c4c(onc24)-c2ccccc2C3=O)CC1 | 0 | 3 | · | -4 | -3 | 4
Cc1cc(C)n(C(=O)CNC(=O)c2cccc(F)c2)n1 | 15 | · | · | · | 2 | ·
O=C(Nc1nc2ccccc2[nH]1)c1ccc(Br)o1 | 5 | 60* | 13 | 1 | -1 | 0
COCc1ccc(O)c2ncccc12 | -4 | -2 | 100* | 2 | 7 | -1
CC(C)CCN1C(=O)c2cccc3c(N)ccc(c23)C1=O | · | 0 | -52 | 14* | 4 | -2
COC(=O)c1sccc1NC(=O)Nc1ccccc1C | -19 | 4 | 1 | -8 | 1 | ·
COC(=O)c1sccc1NC(=O)Nc1ccccc1F | -5 | 4 | -5 | 12* | 2 | 2
N#CC(c1nc2ccccc2nc1N1CCCC1)S(=O)(=O)c1ccccc1 (centres undefined) | · | 1 | · | 17* | 1 | 1
C=CC[C@H](CC(=O)NCCO)C(=O)N[C@H](C)COC(=O)[C@@H](CC=C)Cc1ccc(F)cc1 | · | 0 | 13 | 14* | · | -4
COc1ccc(C(=O)NC(=S)Nc2ccc(S(=O)(=O)Nc3cc(C)on3)cc2)cc1OC | -19 | -1 | 4 | 7 | 3 | -1
Cc1ccccc1NC(=O)CN1C(=O)COc2ccc(S(=O)(=O)N3CCCC3)cc21 | -1 | 0 | · | 14* | 2 | -3
O=C1Cn2c(nc3ccccc32)N1c1cccc(C(F)(F)F)c1 | 14 | -1 | · | 15* | 0 | -1
COc1ccc(NC(=S)NCCCN2CCN(C3CCCCC3)CC2)cc1 | 29 | -1 | · | 3 | -2 | 2
CC[C@H]1c2[nH]c3ccccc3c2C[C@H]2C(=O)N(c3ccc(F)cc3)C(=O)N21 | · | -1 | · | + | -1 | -1
Cc1c(C(=O)NCCSCc2ccc(F)cc2)cnn1-c1ccc(Cl)cc1 | -9 | 0 | -10 | -2 | 4 | -2
Cc1ccc(C2C3=C(CC(C)(C)CC3=O)Nc3n[nH]c(C)c32)cc1 (centres undefined) | · | 2 | -4 | 2 | -60* | 77*
CCOc1ccc(CCNC(=O)CS(=O)Cc2nc(-c3ccc(C)cc3)oc2C)cc1OCC (centres undefined) | 46 | -1 | · | -3 | 4 | -3
COc1ccc(N(CC(=O)Nc2cccc(N(C)S(C)(=O)=O)c2)S(=O)(=O)c2ccc(F)cc2)cc1 | -15 | 0 | 3 | 152* | -1 | 2
COCCn1cnc2c(c1=O)c1nc3ccccc3nc1n2/N=C/c1cccc(OC)c1 | 27 | 0 | 27 | 0 | -2 | -6
CC(=O)c1ccc(CCCCCCCCCC(=O)O)s1 | · | 1 | -3 | 2.8* | 3 | -7
Cc1ccccc1NC(=S)N1CCC(C(=O)c2ccc(F)cc2)CC1 | 1 | -2 | · | 28* | -3 | -2
O=C(CSc1nnc(CNC(=O)c2ccc(F)cc2)o1)NCC1CCCO1 (centres undefined) | -2 | -1 | -18 | 18* | 3 | 1
C=CCn1c(SCc2ccc(C(=O)NCCO)cc2)nc2sc(C)c(C)c2c1=O | -16 | 0 | -4 | 23* | 3 | -1
CCN(CC(=O)Nc1ccc(OC)cc1)C(=O)CCS(=O)(=O)c1ccc(C)cc1 | -4 | -3 | 5 | 0 | 1 | -3
C=CC[C@@H](CC(=O)N[C@@H](CO)Cc1ccccc1)C(=O)N[C@H](COC(=O)[C@@H](CC=C)CC(=O)OC(C)(C)C)Cc1c[nH]c2ccccc12 | · | 0 | 30 | -405 | · | 1
SMILES | Lipid droplet | STK33 kinase inh | TAG inh | LANA-H2B inh | GSK3beta inhib | GSK3 alpha inh
COc1cc2c(cc1OC)C(COc1ccccc1OC)N(C(=O)C(C)C)CC2 (centres undefined) | 50 | · | 24 | · | -5 | ·
CC(C)OCCCN1CC(=O)N2C(c3cccc([N+](=O)[O-])c3)c3[nH]c4ccccc4c3C[C@H]2C1=O (some centres undefined) | -4 | -2 | · | 6 | 5 | 0
CC(C)(C)SCCNC(=O)c1ccc(Cl)c(S(=O)(=O)N2CCOCC2)c1 | · | -1 | 2 | 1 | 2 | -6
Brc1ccc(C2=CC(c3cccs3)n3ncnc3N2)cc1 (centres undefined) | · | 0 | -21 | 59* | 3 | 3
C=CCC[C@H](Cc1ccc(F)cc1)C(=O)OC[C@@H](NC(=O)[C@@H](CC=C)CC(=O)N[C@@H](CO)Cc1ccccc1)C(C)(C)C | · | 0 | 33 | -1 | · | -2
NC(=O)Cn1c(O)c(N=NC(=O)CNC(=O)/C=C/c2ccccc2)c2ccccc21 | 4 | -1 | · | 23* | -1 | -1
CCc1cc(-c2nc(N)ncc2-c2ccc(Br)cc2)c(O)cc1OC | 9 | 3 | 9 | 19* | 0 | 1
CC(C)c1ccc(NC(=S)NCc2cccs2)cc1 | 2 | 0 | · | -4 | -12 | 4
CCN1CCN(C(c2ccccc2)c2nnnn2CCc2ccc(OC)c(OC)c2)CC1 (centres undefined) | · | -2 | -3 | 15* | -1 | 0
COc1ccc2[nH]cc(CCNC(=O)C3CCCCC3)c2c1 | 17 | 0 | -13 | 12* | -2 | 0
CCOC(=O)c1sc2cc([N+](=O)[O-])cc(SCC(=O)OC)c2c1N | 10 | 1 | · | -3 | 2 | -1
Cc1ccc(S(=O)(=O)Nc2cccc(C(=O)NCC(c3ccccc3)N(C)C)c2)cc1F (centres undefined) | · | 1 | -3 | 1 | -1 | 1
Cc1nc(N)sc1N=Nc1ccccc1C(F)(F)F | -4 | 0 | · | 3 | 1 | -2
Cc1cc(C(=O)Nc2c(C)nn(Cc3ccc(F)cc3)c2C)on1 | · | -3 | -1 | 1 | 3 | -2
COc1ccc2[nH]cc(CCNC(=S)NC3CCCC3)c2c1 | 34 | -1 | 3 | 2 | 1 | 0
CC(C)c1ccc(/C=C(\c2nc3ccccc3[nH]2)S(=O)(=O)c2ccccc2)cc1 | 54* | -1 | · | -1 | -2 | 0
CCc1ccc2nc(SCC(=O)N3CC(=O)Nc4ccccc43)c(C#N)cc2c1 | -1 | 0 | 51* | 2 | · | 3
COc1ccc(OC)c(CC(=O)Nc2cc(S(=O)(=O)N3CCCCC3)ccc2C)c1 | · | 0 | 3 | 71* | · | -2
COc1ccc(CNC(=O)/C=C/C(=O)O)cc1 | 11 | -2 | 2 | 2 | 2 | -2
Cc1ccccc1N=Nc1ccc(O)c2ncccc12 | 8 | -1 | 86* | -5 | 3 | 0
CC(=O)Nc1ccc(S(=O)(=O)N(C)CC(=O)OC2CCCCC2=O)cc1 (centres undefined) | · | -1 | -3 | 59* | · | -1
